Assay [1] deals with Encephalitozoon cuniculi. Description: Activity of Encephalitozoon cuniculi polyamine oxidase assessed as hydrogen peroxide release per mg protein by spectrophotometry relative to 1 mM N'-acetylspermine. Summed up: (§1)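 Crude enzyme came from mature E. cuniculi spores collected from culture overlay. Spores were washed in PBS pH 6.8, given 1% SDS for 5 min, glass-bead disrupted to >80% breakage, and clarified at 2,200 × g. The 1 ml assay at 37°C held 0.1 M glycine pH 7.0, 10 U horseradish peroxidase, 5 mM ABTS and 22–220 μg protein. Substrate started the reaction. A420 was followed 15 or 30 min; initial linear rate minus no-substrate control.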

Assay [2] concerns Encephalitozoon cuniculi. Description: Activity of Encephalitozoon cuniculi polyamine oxidase assessed as hydrogen peroxide release by spectrophotometry. Summed up:
as §1

Assay [3] relates to Encephalitozoon cuniculi. Nature of the assay: Activity of Encephalitozoon cuniculi polyamine oxidase assessed as hydrogen peroxide release per mg protein by spectrophotometry relative to 0.1 mM N'-acetylspermine. In outline:
as §1

Assay [4] is described as follows: Inhibition of Encephalitozoon cuniculi polyamine oxidase assessed as hydrogen peroxide release using N'-acetylspermine substrate by spectrophotometry. Summed up:
(§2)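 Crude spore extract (SDS-washed spores, glass-bead disrupted, clarified at 2,200 × g) in 0.1 M glycine, pH 7.0, with horseradish peroxidase and ABTS. Runs used N1-acetylspermine at 100–2,000 μM, alone or with the analog fixed at 5, 50 or 100 μM; the analog alone was run at 1–25 μM. Reactions were started with 67 μg extract, and A420 was read for 15 min. Kinetic constants came from Hanes-Woolf plots ([S]/V vs [S]).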

Assay [5] deals with Encephalitozoon cuniculi. Nature of the assay: Activity of Encephalitozoon cuniculi polyamine oxidase assessed as hydrogen peroxide release by spectrophotometry in presence of 1,15-bis{N-[O-phenyl)benzylamino}-4,12-diazapentadecane. Summed up: as §2
The test system of assay [6] is Encephalitozoon cuniculi. Description: Activity of Encephalitozoon cuniculi polyamine oxidase assessed as hydrogen peroxide release per mg protein by spectrophotometry. Summed up:
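Enzyme was a clarified glass-bead homogenate of SDS-washed mature spores (>80% breakage). Reactions at 37°C held 0.1 M glycine, pH 7.0, 10 U HRP, 5 mM ABTS and 22–220 μg protein, and were started with substrate (1 mM N1-acetylspermine or another, e.g. 0.1 mM). Peroxide was followed as ABTS oxidation at 420 nm (ε 3.6 × 10⁴ M⁻¹ cm⁻¹) for 15 or 30 min. Values are the initial linear rate minus a no-substrate control.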

“And” between values parts separate entries of the source, which are not always exact repeats. Identical values can stand only once.

As a reminder, the Km is the concentration of substrate that gives half-maximal velocity. For orientation: Vmax means the rate approached at saturating substrate. The term Ki denotes a dissociation constant, usually derived from enzyme kinetics or from competition with a known ligand. As for `c1ccc(-c2ccccc2CNCCCNCCCCCCCNCCCNCc2ccccc2-c2ccccc2)cc1`, in the assay on Encephalitozoon cuniculi [1], the fold change (FC) was found to be 0.31. For the same compound, in the assay on Encephalitozoon cuniculi [2], the Km worked out at 2 µM and the Vmax amounted to 7.6 µM/min. Further, the fold change (FC) in the assay on Encephalitozoon cuniculi [3] is 0.8. Besides, in assay [4], the Ki worked out at 40 µM.

In the case of `CC(=O)NCCCNCCCCNCCCN`, in the assay on Encephalitozoon cuniculi [2], the Km came out at 30 µM and the Vmax was determined as 10 µM/min. In the assay with Encephalitozoon cuniculi [5], the Km was found to be 15 µM and the Vmax stood at 17.5 µM/min.

With `c1ccc(CNCCCNCCCCCCCNCCCNCc2ccccc2)cc1`, the figures for the fold change (FC) in the assay on Encephalitozoon cuniculi [1] and with Encephalitozoon cuniculi [3] were 0.89 and 0.98, respectively. In addition, in the assay with Encephalitozoon cuniculi [6], the Activity was 1370 nmol/min and 690 nmol/min.
